According to ChEMBL document CHEMBL1140649, “Design, synthesis, and preliminary biological evaluation of a novel triazole analogue of ceramide” (Bioorg Med Chem Lett, 2007):
pEC50: −log10 of the molar value. Activity calls are given as the source filed them. The calls are words filed in the database; no cut-off is given here.

How the values were obtained:
Type in all cases: functional, cell-based
Details in all cases: Homo sapiens
HCT-116 = assay: Cytotoxicity against HCT116 cells assessed as cell survival by SRB assay
K562 [1] = assay: Cytotoxicity against K562 cells assessed as cell survival by MTT assay
How it was run: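 Suspension leukemia cells seeded, 24 h, then 48 h treatment with compounds diluted from ethanol stock into medium. MTT added (final 500 µg/ml), 3 h at 37 °C. Medium removed, formazan dissolved in DMSO, absorbance at 570 nm. Survival relative to solvent-treated controls; EC50 (concentration giving 50% survival) by non-linear regression; minimum of three experiments.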

K562 [2] = assay: Induction of apoptosis in K562 cells assessed as DNA fragmentation after 18 hrs by agarose gel electrophoresis
How it was run: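 Cells in 100-mm dishes exposed to various concentrations for 18 h. Lysed in 50 mM Tris-HCl pH 7.5, 20 mM EDTA, 1% NP-40 for 5 min at 4 °C. SDS added (final 1%) for 1 h at 56 °C, then proteinase K (final 2.5 µg/µl) for 2 h at 37 °C. DNA precipitated with ammonium acetate (final 5 M) and ethanol. 5 µg run on 2% agarose gel.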

NCI-H358 = assay: Cytotoxicity against NCI-H358 cells assessed as cell survival by SRB assay

Row | Compound | pEC50 (HCT-116) | pEC50 (K562 [1]) | Activity (K562 [2]) | pEC50 (NCI-H358)
1 | CCCCCCCCCCCCCC[C@@H](O)[C@@H](O)[C@H](CO)n1cc(CCCC)nn1 | 4.89 | 4.84 | Active | 4.89
2 | CCCCCCCCCCCCC/C=C/[C@@H](O)[C@H](CO)n1cc(CCC)nn1 | 4.80 | 4.89 |  | 4.80
3 | CCCCCCCCCCCCC/C=C/[C@@H](O)[C@H](CO)n1cc(CCCC)nn1 | 4.89 | 4.91 | Active | 4.87
4 | CCCCCCCCCCCCCCCCCCCCCCCCc1cn([C@@H](CO)[C@H](O)[C@H](O)CCCCCCCCCCCCCC)nn1 | < 4.30 | < 4.30 |  | < 4.30
5 | CCCCCCCCCCCCCC[C@@H](O)[C@@H](O)[C@H](CO)n1cc(CCCCCCCCCCCCC)nn1 | < 4.30 | < 4.30 |  | < 4.30
6 | CCCCCCCCCCCCC/C=C/[C@@H](O)[C@H](CO)n1cc(CCCCCCCCCCCCC)nn1 | < 4.30 | < 4.30 |  | < 4.30
7 | CCCCCCCCCCCCCC[C@@H](O)[C@@H](O)[C@H](CO)n1cc(CCCCCC)nn1 | 4.92 | 4.90 |  | 4.86
8 | CCCCCCCCCCCCC/C=C/[C@@H](O)[C@H](CO)NC(C)=O | 4.61 | 4.45 |  | 4.71
9 | CCCCCCCCCCCCCC[C@@H](O)[C@@H](O)[C@H](CO)n1cc(CCC)nn1 | 4.86 | 4.83 |  | 4.88
10 | CCCCCCCCCCCCC/C=C/[C@@H](O)[C@H](CO)n1cc(CCCCCCCCCCCCCCCCCCCCCCCC)nn1 | < 4.30 | < 4.30 |  | < 4.30
11 | CCCCCCCCCCCCC/C=C/[C@@H](O)[C@H](CO)n1cc(CCCCCC)nn1 | 4.90 | 5.09 |  | 4.89
